# Source: PubChem
# The list is not random: actives were taken first. Their share in the collection is about 2.2%.
# Myeloid diff MLP: myeloid differentiation induction | calls only at 10 µM | ER-HoxA9 myeloid progenitors, lysozyme-GFP differentiation, flow cytometry | AID 624256 | 1% of 360,000 active;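 active means normalized GFP-positive differentiation at or above the plate's own cutoff, the solvent-only control mean plus 3 SD; inconclusive means no clear call, values can overlap the other calls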;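 further: cells exposed to compound for four days before flow analysis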
# Exocytosis inh: blocks lytic granule exocytosis; TALL-104 LAMP-1 surface exposure, flow cytometry; cells stimulated with thapsigargin and PMA; inhibition, % at 10 µM; 0.66% of 360,000 active;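 active means inhibition above about 55%, limit read from the data; inconclusive means no clear call, values can overlap the other calls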
# CSN deneddyl inh: blocks human CSN-mediated cullin deneddylation. Purified CSN, SCF-Nedd8-OG deneddylation, fluorescence polarization. 0.38% of 360,000 active. inhibition, % at 12.5 µM. Q92905;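 active means pattern-corrected inhibition above about 35%, with an unprinted fluorescence ratio check between 0.5 and 1.5, limit read from the data, passing the limit was not always enough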;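 further: 0% = enzyme with substrate and 100% = substrate without enzyme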
#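 Material: human Csn5 produced in HEK293T cells; Input: enzyme 0.24 nM; Reagent: SCFSkp2-Nedd8OG substrate at 10 nM final; Dosing: 12.5 µM compound; Incubation: 90 min reaction at room temperature; Detection: fluorescence polarization of the substrate; Evaluation: % inhibition of substrate cleavage by Csn5; Control set: substrate-only high control, full reaction low control.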
# HNF4A DNA FP: change in binding of human HNF4 alpha to DNA; P41235; HNF4a-FITC DNA binding, fluorescence polarization, 1 h; 0.3% of 360,000 active; activity change, % at 10 µM; in the data active means activity change above about 30%, passing the limit was not always enough
# Target sequence (P41235 whole entry, looked up): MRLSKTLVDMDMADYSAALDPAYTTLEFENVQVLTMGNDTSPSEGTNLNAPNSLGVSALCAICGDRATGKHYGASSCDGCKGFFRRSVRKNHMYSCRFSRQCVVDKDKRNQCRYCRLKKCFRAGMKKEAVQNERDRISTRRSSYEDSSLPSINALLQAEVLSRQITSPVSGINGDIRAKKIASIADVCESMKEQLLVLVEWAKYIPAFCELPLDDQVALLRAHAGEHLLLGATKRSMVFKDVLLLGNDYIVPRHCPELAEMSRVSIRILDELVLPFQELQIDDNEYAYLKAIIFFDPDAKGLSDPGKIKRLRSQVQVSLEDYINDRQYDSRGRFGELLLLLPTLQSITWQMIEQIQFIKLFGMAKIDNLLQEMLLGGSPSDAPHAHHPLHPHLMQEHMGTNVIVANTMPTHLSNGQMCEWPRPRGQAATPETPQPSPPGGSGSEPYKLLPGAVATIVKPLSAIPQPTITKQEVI
# An asterisk follows results filed as active; i = inactive; ? = inconclusive; · = not tested or not shown; + = active, no number; ! = not confirmed by another sample.
SMILES,Myeloid diff MLP,Exocytosis inh,CSN deneddyl inh,HNF4A DNA FP
Cc1cc2oc3cc(NCCC4CCCN4C)ccc3c(=O)c2cc1C (centres undefined),i,-3.8,1.1,0.6
COc1ccc(C(=S)N2CCOCC2)cc1OC(=O)c1cc(OC)c(OC)c(OC)c1,+,-0.8,3.1,-1.9
CCOC(=O)CCS(=O)(=O)c1nc(-c2ccccc2)cc(C(F)(F)F)n1,·,88.1*,2.4,0.8
CCCCN(C(=O)c1ccc(-c2ccc([N+](=O)[O-])cc2)o1)c1c(N)n(CCCC)c(=O)[nH]c1=O,·,15.5,1.6,4.3
COc1ccccc1N(Cc1ccccc1)S(=O)(=O)c1cccc(C(=O)Nc2cc(C)ccn2)c1,i,10.0,-0.4,0.8
COc1ccc(CCN2C(=O)N[C@@H](CCC(=O)O)C2=O)cc1,i,4.5,3.6,-1.1
CCOC(=O)/C(=C\c1cccnc1)C(=O)c1cc(C(C)=O)c(Nc2ccccc2)s1,?,59.9*,25.2,2.0
COc1ccc(C(=O)Nc2cccc(NC(C)=O)c2)cc1OC,+,-3.5,-8.1,-4.5
CCOCCn1ccc2c(OCC(=O)Nc3ccc(OC)cc3OC)cccc2c1=O,+,15.7,-0.5,-4.4
COC12CC(=O)C(C(C)=O)=C(O)C1(C)c1c(O)c(C)c(O)c(C(C)=O)c1O2 (centres undefined),i,-2.0,42.9*,64.8*
Fc1ccc(/C=N/NC2=Nc3cccc4cccc2c34)cc1,+,-1.3,21.4,20.8
O=C(CSc1nc(-c2ccc(Cl)cc2)cs1)Nc1cccc([N+](=O)[O-])c1,i,64.8*,3.1,1.1
NC(=O)CSc1nc2cc(Cl)ccc2c(=O)n1C1CCCCC1,i,-10.8,0.9,-0.4
Cc1ccc(NC(=O)c2ccc(NCCc3ccccc3)c([N+](=O)[O-])c2)cc1F,i,1.3,118.0,54.0*
O=C(NN1C(=O)/C(=C/c2ccc(O)c([N+](=O)[O-])c2)SC1=S)c1ccccc1Cl,i,2.6,21.6,27.8
C[C@H](O)[C@@H]1C(=O)N2CCc3c([nH]c4ccccc34)[C@@H]2C[C@@H]1N(C)C(=O)NC1CCCCC1,i,-2.5,-2.8,-2.6
COc1ccc(-n2nc(C(=O)NCC(=O)N3CCN(c4ccccn4)CC3)c3ccccc3c2=O)c(OC)c1,i,-3.1,8.6,-1.2
CCCC[n+]1ccn(-c2nc3ccccc3nc2[N-]S(=O)(=O)c2ccc(Br)cc2)c1,i,-8.9,41.3*,-4.3
CC1=C(C(=O)N2CCCCCC2)CC(CC(=O)NC2CCCCC2)C(=O)N1Cc1ccccc1 (centres undefined),i,2.6,116.7*,-3.9
CCOC(=O)C1=C(Cc2ccc(OC)cc2)C(=O)c2ccccc2C1=O,+,105.2*,0.8,1.0
COc1ccc2[nH]cc(CCNC(=O)CC[C@H]3O[C@@H](n4cc(C)c(=O)[nH]c4=O)C[C@@H]3O)c2c1,i,14.3,3.6,0.1
CS(=O)(=O)c1ccc(C(=O)NNC(=O)c2cc(-c3ccccc3)n[nH]2)cc1,i,-4.4,-4.5,2.0
CN1/C(=C\C(=O)CN2C(=O)NC3(CCCCCC3)C2=O)C(C)(C)c2ccccc21,+,-3.0,14.0,7.8
COc1cccc(NC(=O)c2cc3c(=O)n4ccccc4nc3n(CC(C)C)c2=N)c1,?,68.2*,-0.4,2.3
C#CCOCCOCCOCCNc1nc(N2CCN(C(=O)[C@H](CCCN=C(N)N)n3cc(C(N)[C@@H](C)CC)nn3)CC2)nc(N2CCN(C(=O)[C@H](CCC(=O)O)n3cc([C@@H](N)CC(N)=O)nn3)CC2)n1 (some centres undefined),+,-0.8,-4.6,0.5
SMILES,Myeloid diff MLP,Exocytosis inh,CSN deneddyl inh,HNF4A DNA FP
COc1cccc(CN(C)C(=O)c2ccc(OCC(=O)N3CCOCC3)c(OC)c2)c1,i,8.4,-1.2,-0.7
S=c1[nH]ncn1/N=C/c1ccccc1,i,-2.6,0.7,44.0*
COc1ccc(N=C2SCC(=O)N2Cc2ccccc2)cc1,+,-0.3,-1.6,1.4
COc1ccc(CNc2cc(C)nc3ncnn23)c(OC)c1,+,2.0,1.8,2.0
COc1ccc(Cn2c(=N)c(C(=O)NC3CCCCC3)cc3c(=O)n4ccccc4nc32)cc1,i,-1.2,1.9,0.8
O=C(NCc1cccc(C(F)(F)F)c1)c1csc([C@@H]2C[C@H](O)[C@@H](CO)O2)n1,i,-5.9,3.6,-0.6
N#Cc1c(-c2ccco2)cc(-c2ccc(F)cc2)nc1N,i,0.0,27.1,43.5*
CCOC(=O)CS(=O)(=O)c1nc(-c2ccc(F)cc2)cc(C(F)(F)F)n1,i,95.8*,4.6,-1.2
CN(C(=O)c1ccc(NC(=O)Cc2ccc(NC(=O)C3CCCN(C(=O)C4CCCCC4)C3)cc2)cc1)C1CC1 (centres undefined),i,0.9,2.8,-1.2
O=C(COC(=O)c1cnccn1)NCCc1ccccc1,i,1.1,6.0,1.7
CC(C)c1ccc(C(=O)OCC(=O)Nc2cccc(S(=O)(=O)NC3=NCCC3)c2)cc1,i,-1.8,-2.9,1.7
CCN(CC)c1ccc(/C=N/N(c2ccccc2)c2ccccc2)c(O)c1,i,-0.7,-1.0,6.4
COc1cccc(CN2CCC2(C)C(=O)NCCc2ccccn2)c1OC (centres undefined),i,-1.6,-3.5,-2.6
Cc1ccc([C@H]2C[C@@H](n3cc(COC(=O)c4ccccc4)nn3)[C@H](O)CN2C(=O)c2cccs2)cc1,i,0.8,1.5,0.4
CCN(CC)CCN1C(=O)C(=O)/C(=C(/O)c2ccc3c(c2)CC(C)O3)C1c1ccc(OC)cc1 (centres undefined),i,92.1*,-8.1,-2.8
CC(=O)c1ccc(N2CCN(C(=O)C3CCN(S(=O)(=O)Cc4ccccc4)CC3)CC2)cc1,i,0.4,92.1*,6.3
O=c1oc2ccc(Cl)cc2nc1/C=C(\O)c1cccs1,i,2.6,7.6,54.5*
O=C(NCc1ccccc1)C(=O)Nc1nc(C23CC4CC(CC(C4)C2)C3)cs1,i,16.2,-1.4,-1.5
C=CCn1c(SCC(=O)Nc2nncs2)nnc1-c1ccco1,i,7.2,-11.4,0.4
C=CC(=O)N1C/C(=C/c2ccc(F)cc2)C(=O)/C(=C\c2ccc(F)cc2)C1,?,93.9*,26.6,-47.2
CN1/C(=C\C(=S)NC(=O)c2ccccc2Cl)C(C)(C)c2ccccc21,+,-2.5,21.5,67.6*
Nc1cccc2c1C(=O)N(CCOc1ccc(F)cc1)C2=O,i,-8.0,6.0,-1.1
CCOc1ncccc1C(=O)N1CCN(c2ccc(C(F)(F)F)cn2)CC1,i,2.8,-15.6,91.0*
Cc1noc(C)c1S(=O)(=O)N(CC(=O)NCc1ccccc1)c1ccc(C(C)C)cc1,i,-1.2,-2.9,-1.5
CCOc1ccc(/C=C/c2c([N+](=O)[O-])c(=O)n(C)c(=O)n2C)cc1,i,-3.7,-9.2,-3.4
COc1ccc(-c2cc(NC(=O)c3cncn3-c3ccccc3)ccc2OC)cc1,+,11.2,-2.5,3.3
COc1ccc(C2=NC(C)(C)Cc3cc(OC)c(OC)cc32)cc1OC,i,0.1,5.7,3.7
Cc1ccc(-c2nc(=S)c3c(n2Cc2ccco2)CC(C)(C)OC3)cc1,i,61.1*,12.4,0.4
